# Experimental data: ChEMBL document CHEMBL1126207, “Base-catalyzed isomerization of retinoic acid. Synthesis and differentiation-inducing activities of 14-alkylated all-trans-, 13-cis-, and 20,14-retro-retinoic acids” (1992)
# Calls of active or inactive are those of the source. The calls are words filed in the database; no cut-off is given here.
# Tested on: HL-60
# Test: Concentration required for 50% inhibition of differentiation-inducing activity against human promyelocytic leukemia cell line HL-60
# Format: functional
# Details: read-out: ED50 (the source's name)
# Method in brief: (§1)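 HL-60 cells kept in suspension in RPMI1640 with 5% FCS plus penicillin G/streptomycin, 37 °C, 5% CO2. Seeded near 8 × 10^4 cells/mL, compound added from 0.2 mM ethanol stock (final ethanol below 0.5%), 4-day incubation. Differentiation by NBT reduction (20 min, 37 °C, 0.2% NBT with TPA), formazan-positive cells counted on ≥200 cells; ED50 taken from NBT data; retinoic acid run concurrently.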
row,EC50,Compound
1,680 nM,CC\C(C(=O)O)=C(C)/C=C/C=C(C)/C=C/C1=C(C)CCCC1(C)C
2,5.9 nM,CC1=C(/C=C/C(C)=C/C=C/C(C)=C\C(=O)O)C(C)(C)CCC1 [ISOTRETINOIN]
3,55.1 nM,C=C(/C=C/C=C(C)/C=C/C1=C(C)CCCC1(C)C)C(C)C(=O)O (stereo not given)

# The remaining lines, values behind:
row,Compound,EC50
1,CC1=C(/C=C/C(C)=C/C=C/C(C)=C(\C)C(=O)O)C(C)(C)CCC1,13 nM
2,CC1=C(/C=C/C(C)=C/C=C/C(C)=C/C(=O)O)C(C)(C)CCC1 [TRETINOIN],2.4 nM
3,CC1=C(/C=C/C(C)=C/C=C/C(C)=C(/C)C(=O)O)C(C)(C)CCC1,63 nM
4,C=C(/C=C/C=C(C)/C=C/C1=C(C)CCCC1(C)C)CC(=O)O,52 nM
5,C=C(/C=C/C=C(C)/C=C/C1=C(C)CCCC1(C)C)C(C)(C)C(=O)O,> 1000 nM

# Tested on: HL-60
# Test: Concentration required for 50% inhibition of differentiation-inducing activity against human promyelocytic leukemia cell line HL-60; IA is inactive
# Format: functional, cell-based
# Details: not given
# Method in brief: as §1
row,Compound,ED50
1,CC1=C(/C=C/C(C)=C/C=C/C(C)=C(/C(=O)O)C(C)C)C(C)(C)CCC1,inactive
2,CC1=C(/C=C/C(C)=C/C=C/C(C)=C(\C(=O)O)C(C)C)C(C)(C)CCC1,inactive
